How the values were obtained:
Assay type in all cases: cell-based
[1] = target: T1, GATA4/NKX2-5 (Mus musculus) (UniProt Q08369+P42582); test: Modulation of mouse GATA4/mouse NKX2-5 protein-protein interaction expressed in Chlorocebus aethiops COS1 cells harboring 3xHA reporter gene assessed as transcriptional synergy at 10 uM after 24 hrs by luciferase reporter gene assay relative to control
Method in brief: (§1)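 COS-1 cells seeded 14 000/well, grown overnight, then transfected for 6 h in serum- and antibiotic-free medium with pGL3-3xHA reporter (three NKX2-5 sites, 100 ng/well) plus pMT2-GATA4 and pMT2-NKX2-5 (total 50 ng/well), Fugene 6 at 1:3 DNA/reagent. Compound or 0.1% DMSO vehicle for 24 h, then luminescence read. Triplicates, Grubbs outliers removed, expressed as % of control.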

[2] = target: Transcription factor GATA-4 (Mus musculus) (UniProt Q08369); test: Modulation of mouse GATA4 expressed in Chlorocebus aethiops COS1 cells harboring NP-112 reporter gene assessed as BNP promoter-driven transcriptional activity at 10 uM after 24 hrs by luciferase reporter gene assay relative to control
Transcription factor GATA-4 (Mus musculus), sequence (Q08369 whole entry): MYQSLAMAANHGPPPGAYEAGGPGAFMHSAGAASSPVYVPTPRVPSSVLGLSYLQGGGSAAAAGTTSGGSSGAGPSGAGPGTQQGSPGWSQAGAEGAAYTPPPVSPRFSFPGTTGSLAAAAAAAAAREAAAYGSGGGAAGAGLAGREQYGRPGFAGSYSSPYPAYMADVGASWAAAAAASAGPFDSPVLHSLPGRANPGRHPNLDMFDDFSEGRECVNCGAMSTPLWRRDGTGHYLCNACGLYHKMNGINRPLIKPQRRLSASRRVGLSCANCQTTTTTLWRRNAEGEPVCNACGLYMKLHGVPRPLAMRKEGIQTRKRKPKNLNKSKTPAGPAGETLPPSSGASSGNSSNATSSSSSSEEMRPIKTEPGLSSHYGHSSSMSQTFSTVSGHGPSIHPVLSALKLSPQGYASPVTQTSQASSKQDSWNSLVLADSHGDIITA
Method in brief: (§2)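 GATA reporter assay: COS-1 cells (14 000/well, overnight) transfected 6 h serum/antibiotic-free with NP-112 reporter (tandem GATA sites plus rat BNP minimal promoter, 100 ng/well) and pMT2-GATA4 (25 ng/well), Fugene 6 1:3. Treated 24 h with compound or 0.1% DMSO. Luminescence read; triplicates, Grubbs outliers removed, % of control.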

[3] = target: Homeobox protein Nkx-2.5 (Mus musculus) (UniProt P42582); test: Enhancement of mouse NKX2-5 expressed in Chlorocebus aethiops COS1 cells harboring 3xHA reporter gene assessed as protein-induced transcriptional activity at 10 uM after 24 hrs by luciferase reporter gene assay relative to control
Homeobox protein Nkx-2.5 (Mus musculus), sequence (P42582 whole entry): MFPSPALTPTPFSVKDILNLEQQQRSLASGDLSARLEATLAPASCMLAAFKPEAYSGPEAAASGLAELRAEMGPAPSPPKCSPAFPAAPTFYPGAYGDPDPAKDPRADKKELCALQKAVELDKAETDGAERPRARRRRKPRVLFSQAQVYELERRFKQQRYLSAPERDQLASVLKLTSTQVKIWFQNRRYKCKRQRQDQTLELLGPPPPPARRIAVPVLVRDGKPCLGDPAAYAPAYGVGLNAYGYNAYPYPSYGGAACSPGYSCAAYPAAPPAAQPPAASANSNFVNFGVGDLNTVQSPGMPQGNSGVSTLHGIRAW
Method in brief: (§3)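 COS-1 cells seeded 14 000/well and grown overnight. Transfection for 6 h in serum- and antibiotic-free medium with pGL3-3xHA reporter (100 ng/well) and pMT2-NKX2-5 (25 ng/well), Fugene 6 1:3. Compound or 0.1% DMSO vehicle for 24 h, then luciferase luminescence. Triplicate wells with Grubbs outlier removal, % of control.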

[4] = target: Homeobox protein Nkx-2.5 (Mus musculus) (UniProt P42582); test: Modulation of mouse NKX2-5 expressed in Chlorocebus aethiops COS1 cells harboring 3xHA reporter gene assessed as protein-induced transcriptional activity at 10 uM after 24 hrs by luciferase reporter gene assay relative to control; method in brief: as §3
COS-1 = test: Induction of necrosis in Chlorocebus aethiops COS1 cells assessed as LDH release at 1 to 30 uM after 24 hrs by LDH assay relative to control; conditions: cos-1, 24 h
Method in brief: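 COS-1 cells in DMEM with 10% FBS at 37 °C, 5% CO₂, plated 10 000/well and exposed next day to 1–30 μM for 24 h. Medium samples mixed with NAD, iodonitrotetrazolium, lactate and phenazine methosulfate in 0.2 M Tris-HCl pH 8.2, 30 min at room temperature. Stopped with acetic acid, A490 read and normalized to maximal and spontaneous release.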

[5] = target: T1, GATA4/NKX2-5 (Mus musculus); test: Inhibition of mouse GATA4/mouse NKX2-5 protein-protein interaction expressed in Chlorocebus aethiops COS1 cells harboring 3xHA reporter gene assessed as transcriptional synergy at 10 uM after 24 hrs by luciferase reporter gene assay relative to control; design: scale not given: the % may be the effect or the level left; method in brief: as §1
[6] = target: T1, GATA4/NKX2-5 (Mus musculus); test: Enhancement of mouse GATA4/mouse NKX2-5 protein-protein interaction expressed in Chlorocebus aethiops COS1 cells harboring 3xHA reporter gene assessed as transcriptional synergy at 10 uM after 24 hrs by luciferase reporter gene assay relative to control; method in brief: as §1
[7] = target: Transcription factor GATA-4 (Mus musculus) (UniProt Q08369); test: Inhibition of mouse GATA4 expressed in Chlorocebus aethiops COS1 cells harboring NP-112 reporter gene assessed as BNP promoter-driven transcriptional activity at 10 uM after 24 hrs by luciferase reporter gene assay relative to control; design: scale not given: the % may be the effect or the level left; method in brief: as §2
[8] = target: Homeobox protein Nkx-2.5 (Mus musculus) (UniProt P42582); test: Inhibition of mouse NKX2-5 expressed in Chlorocebus aethiops COS1 cells harboring 3xHA reporter gene assessed as protein-induced transcriptional activity at 10 uM after 24 hrs by luciferase reporter gene assay relative to control; design: scale not given: the % may be the effect or the level left; method in brief: as §3

Compound	Activity [1]	Activity [2]	Activity [4]	Activity (COS-1)	other results
Cc1onc(-c2ccccc2)c1C(=O)Nc1ccc(C(=O)OCCCCC#N)cc1	90%	100%			Activity [3]: 150%
CCN(CC)c1ccc(-n2c(=O)c3c(C)onc3c3ccccc32)cc1					Activity [3]: 110%
CCN(CC)c1ccc(NC(=O)c2c(-c3ccsc3)noc2C)cc1	66%	71%	84%	< 8%	
C=CCN(Cc1ccc(N(CC)CC)cc1)c1c(-c2ccccc2)noc1C	53%	80%	73%	< 8%	
CCN(c1ccc(NC(=O)c2c(C)noc2-c2snnc2C)cc1)C(C)C					Activity [5]: 19%
CCN(CC)c1ccc(NC(=O)c2c(C)noc2-c2cc(C)on2)cc1	78%	100%	84%	< 8%	
CCN(CC)c1ccc(NC(=O)c2cnoc2C2CC2)cc1					Activity [6]: 140%
Cc1onc(-c2ccccc2)c1C(=O)Nc1ccc(C#C[Si](C)(C)C)cc1	69%	93%	75%	< 8%	
CCN(CC)c1ccc(NC(=O)c2cnc(SC)n2-c2ccc(F)cc2)cc1	52%		65%	< 8%	Activity [7]: 45%
CCC(C)NC(=O)c1cc(-c2ccco2)on1 (configuration not stated)					Activity [6]: 140%
CCN(CC)c1ccc(NC(=O)c2csc3nnsc23)cc1					Activity [6]: 130%
CCN(CC)c1ccc(NC(=O)c2cn(C)cc2-c2cc(C)on2)cc1	110%	110%			Activity [3]: 110%
CCN(CC)c1ccc(NC(=O)c2c(-c3ccccc3)nnn2CCc2ccccc2)cc1				< 8%	Activity [8]: 34%; Activity [7]: 38%
Cc1onc(-c2ccccc2)c1C(=O)Nc1ccc(C(=O)OCCC#N)cc1					Activity [3]: 130%
CCN(c1ccc(NC(=O)c2c(-c3ccccc3)noc2C)cc1)C(C)C	41%	75%		< 8%	Activity [8]: 34%
Cc1onc(-c2ccccc2)c1C(=O)N(C)c1ccc(C(=O)O)cc1					Activity [6]: 130%
CCN(CC)c1ccc(NC(=O)c2c(-c3ccncc3)noc2C)cc1	61%	79%	61%	< 8%	
Cc1onc(-c2ccccc2)c1C(=O)Nc1ccc2oc(-c3ccccc3)cc(=O)c2c1	31%	66%	53%	< 8%	
CCN(CC)c1ccc(NC(=O)c2snnc2-c2ccccc2)cc1	41%	52%	49%	< 8%	
Cc1onc(-c2ccccc2)c1COc1ccc(C(=O)O)cc1					Activity [6]: 120%
CCN(CC)c1ccc(NC(=O)c2csc([N+](=O)[O-])c2)cc1	25%			< 8%	Activity [8]: 26%; Activity [5]: 25%; Activity [7]: 23%
Cc1onc(-c2ccccc2)c1NC(=O)c1ccc(N2CCN(C)CC2)cc1					Activity [6]: 120%
C#CC[N+](CC)(CC)c1ccc(NC(=O)c2c(-c3ccccc3)noc2C)cc1					Activity [3]: 120%
CCN(CC)c1ccc(CN(C(=O)C(F)(F)F)c2c(-c3ccccc3)noc2C)cc1	52%	72%	71%	< 8%	
CCN(CC)c1ccc(NC(=O)c2c(-c3ccc(F)cc3)noc2C)cc1	44%	79%	47%	< 8%	
CCN(CC)c1ccc(NC(=O)c2cnoc2-c2ccccc2)cc1	47%	62%	50%	< 8%	
CCC(OC)c1ccc(OCc2c(-c3ccccc3)noc2C)cc1 (racemic)	43%	78%	67%	< 8%	
CC(=O)c1ccc(NC(=O)c2cc(-c3ccco3)on2)cc1					Activity [6]: 130%

From ChEMBL document CHEMBL4321800, “Synthesis, Identification, and Structure-Activity Relationship Analysis of GATA4 and NKX2-5 Protein-Protein Interaction Modulators” (J Med Chem, 2019)
